Measured values published in ChEMBL document CHEMBL1770075, “Thermal solvent-free synthesis of novel pyrazolyl chalcones and pyrazolines as potential antimicrobial agents” (2011).
Converted amounts (≈) assume the structure as drawn.

Columns and labels:
Candida albicans [1] = assay: Antifungal activity against Candida albicans after 48 hrs by Halo zone test; type: functional
Aspergillus fumigatus [2] = assay: Antifungal activity against Aspergillus fumigatus after 48 hrs by Halo zone test; type: functional
[3] = system: Trichophyton mentagrophytes; assay: Antifungal activity against Trichophyton mentagrophytes after 48 hrs by Halo zone test; type: functional
Talaromyces marneffei [4] = assay: Antifungal activity against Penicillium marneffei after 48 hrs by Halo zone test; type: functional
Candida albicans [5] = assay: Antifungal activity against Candida albicans after 48 hrs; type: functional
In short: (§1)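 Broth with two-fold serial dilutions of compound was inoculated with 1.6 × 10⁴–6 × 10⁴ c.f.u/ml and incubated at 35 °C. MIC is the lowest concentration that arrests growth. For MFC, 0.1 ml was spread on agar, colonies were counted after 48 h at 35 °C, and the endpoint was the lowest concentration killing 99.9%.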

Aspergillus fumigatus [6] = assay: Antifungal activity against Aspergillus fumigatus after 48 hrs; type: functional; in short: as §1
[7] = system: Trichophyton mentagrophytes; assay: Antifungal activity against Trichophyton mentagrophytes after 48 hrs; type: functional; in short: as §1
Talaromyces marneffei [8] = assay: Antifungal activity against Penicillium marneffei after 48 hrs; type: functional; in short: as §1
Streptococcus pyogenes [9] = assay: Antibacterial activity against clinical isolate of Streptococcus pyogenes after 24 hrs by disk diffusion method; type: functional
Staphylococcus aureus [10] = assay: Antibacterial activity against methicillin-resistant Staphylococcus aureus after 24 hrs by disk diffusion method; type: functional
Pseudomonas aeruginosa [11] = assay: Antibacterial activity against Pseudomonas aeruginosa ATCC 27853 after 24 hrs by disk diffusion method; type: functional
Klebsiella pneumoniae [12] = assay: Antibacterial activity against clinical isolate of Klebsiella pneumoniae after 24 hrs by disk diffusion method; type: functional
Escherichia coli [13] = assay: Antibacterial activity against Escherichia coli ATCC 25922 after 24 hrs by disk diffusion method; type: functional
Streptococcus pyogenes [14] = assay: Antibacterial activity against clinical isolate of Streptococcus pyogenes after 24 hrs by broth dilution method; type: functional
Staphylococcus aureus [15] = assay: Antibacterial activity against methicillin-resistant Staphylococcus aureus after 24 hrs by broth dilution method; type: functional
Pseudomonas aeruginosa [16] = assay: Antibacterial activity against Pseudomonas aeruginosa ATCC 27853 after 24 hrs by broth dilution method; type: functional; details: ATCC 27853, 24 h
Klebsiella pneumoniae [17] = assay: Antibacterial activity against clinical isolate of Klebsiella pneumoniae after 24 hrs by broth dilution method; type: functional
Escherichia coli [18] = assay: Antibacterial activity against Escherichia coli ATCC 25922 after 24 hrs by broth dilution method; type: functional; details: ATCC 25922, 24 h
Streptococcus pyogenes [19] = assay: Bactericidal activity against clinical isolate of Streptococcus pyogenes after 18 to 24 hrs by colony counting method; type: functional
Staphylococcus aureus [20] = assay: Bactericidal activity against methicillin-resistant Staphylococcus aureus after 18 to 24 hrs by colony counting method; type: functional
In short: (§2)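 Colonies were counted after 18–24 h at 35 °C. MBC is the lowest concentration that kills 99.9% of the inoculum.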

Pseudomonas aeruginosa [21] = assay: Bactericidal activity against Pseudomonas aeruginosa ATCC 27853 after 18 to 24 hrs by colony counting method; type: functional; in short: as §2
Klebsiella pneumoniae [22] = assay: Bactericidal activity against clinical isolate of Klebsiella pneumoniae after 18 to 24 hrs by colony counting method; type: functional
Escherichia coli [23] = assay: Bactericidal activity against Escherichia coli ATCC 25922 after 18 to 24 hrs by colony counting method; type: functional; in short: as §2
Candida albicans [24] = assay: Antifungal activity against Candida albicans after 48 hrs by agar diffusion method; type: functional
Aspergillus fumigatus [25] = assay: Antifungal activity against Aspergillus fumigatus after 48 hrs by agar diffusion method; type: functional
[26] = system: Trichophyton mentagrophytes; assay: Antifungal activity against Trichophyton mentagrophytes after 48 hrs by agar diffusion method; type: functional
Talaromyces marneffei [27] = assay: Antifungal activity against Penicillium marneffei after 48 hrs by agar diffusion method; type: functional
Streptococcus pyogenes [28] = assay: Antibacterial activity against clinical isolate of Streptococcus pyogenes after 24 hrs at 30 ug by Halo zone test; details: read-out: DIZ
Staphylococcus aureus [29] = assay: Antibacterial activity against methicillin-resistant Staphylococcus aureus at 30 ug after 24 hrs by Halo zone test; details: read-out: DIZ
Klebsiella pneumoniae [30] = assay: Antibacterial activity against clinical isolate of Klebsiella pneumoniae at 30 ug after 24 hrs by Halo zone test; details: read-out: DIZ
Pseudomonas aeruginosa [31] = assay: microbe, parasite or virus in culture; details: ATCC 27853, 24 h, read-out: DIZ

SMILES | diameter of the inhibition zone (DIZ) (Candida albicans [1]) [mm] | diameter of the inhibition zone (DIZ) (Aspergillus fumigatus [2]) [mm] | diameter of the inhibition zone (DIZ) [3] [mm] | diameter of the inhibition zone (DIZ) (Talaromyces marneffei [4]) [mm] | MFC (Candida albicans [5]) [µg/mL] | MIC (Candida albicans [5]) [µg/mL] | MFC (Aspergillus fumigatus [6]) [µg/mL] | MIC (Aspergillus fumigatus [6]) [µg/mL] | MFC [7] [µg/mL] | MIC [7] [µg/mL] | MFC (Talaromyces marneffei [8]) [µg/mL] | MIC (Talaromyces marneffei [8]) [µg/mL] | diameter of the inhibition zone (DIZ) (Streptococcus pyogenes [9]) [mm] | diameter of the inhibition zone (DIZ) (Staphylococcus aureus [10]) [mm] | diameter of the inhibition zone (DIZ) (Pseudomonas aeruginosa [11]) [mm] | diameter of the inhibition zone (DIZ) (Klebsiella pneumoniae [12]) [mm] | diameter of the inhibition zone (DIZ) (Escherichia coli [13]) [mm] | MBC (Staphylococcus aureus [20]) [µg/mL] | MBC (Pseudomonas aeruginosa [21]) [µg/mL] | MBC (Escherichia coli [23]) [µg/mL] | also measured
OC(Cn1cncn1)(Cn1cncn1)c1ccc(F)cc1F [FLUCONAZOLE] | 20 | 20 | 19 | 18 | 12.5 (≈ 40.8 µM) | 6.25 (≈ 20.4 µM) | 12.5 (≈ 40.8 µM) | 6.5 (≈ 21.2 µM) | 12.5 (≈ 40.8 µM) | 6.25 (≈ 20.4 µM) | 12.5 (≈ 40.8 µM) | 6.5 (≈ 21.2 µM) | – | – | – | – | – | – | – | – | –
Cc1nn(-c2ccccc2)c(Cl)c1/C=C/C(=O)C1C(=O)N(C)C(=O)N(C)C1=O | – | – | – | – | 50 (≈ 125 µM) | 25 (≈ 62.4 µM) | 50 (≈ 125 µM) | 25 (≈ 62.4 µM) | 50 (≈ 125 µM) | 25 (≈ 62.4 µM) | 50 (≈ 125 µM) | 25 (≈ 62.4 µM) | 20.1 | 17.3 | 25.2 | 16.1 | 22.2 | 50 (≈ 125 µM) | 100 (≈ 249 µM) | 50 (≈ 125 µM) | MIC (Streptococcus pyogenes [14]): 25 µg/mL (≈ 62.4 µM); MIC (Staphylococcus aureus [15]): 25 µg/mL (≈ 62.4 µM); MIC (Pseudomonas aeruginosa [16]): 25 µg/mL (≈ 62.4 µM); MIC (Klebsiella pneumoniae [17]): 50 µg/mL (≈ 125 µM); MIC (Escherichia coli [18]): 25 µg/mL (≈ 62.4 µM); MBC (Streptococcus pyogenes [19]): 50 µg/mL (≈ 125 µM); MBC (Klebsiella pneumoniae [22]): 100 µg/mL (≈ 249 µM); diameter of the inhibition zone (DIZ) (Candida albicans [24]): 21.3 mm; diameter of the inhibition zone (DIZ) (Aspergillus fumigatus [25]): 18.6 mm; diameter of the inhibition zone (DIZ) [26]: 17.2 mm; diameter of the inhibition zone (DIZ) (Talaromyces marneffei [27]): 14.8 mm
Cc1nn(-c2ccccc2)c(Cl)c1C1CC(C2C(=O)N(C)C(=O)N(C)C2=O)=NN1 (stereo not given) | – | – | – | – | 100 (≈ 241 µM) | 25 (≈ 60.3 µM) | 100 (≈ 241 µM) | 25 (≈ 60.3 µM) | 100 (≈ 241 µM) | 25 (≈ 60.3 µM) | > 100 | 50 (≈ 121 µM) | 17.1 | 16.5 | 21.8 | 15.7 | 19.6 | 100 (≈ 241 µM) | 100 (≈ 241 µM) | 100 (≈ 241 µM) | MIC (Streptococcus pyogenes [14]): 25 µg/mL (≈ 60.3 µM); MIC (Staphylococcus aureus [15]): 50 µg/mL (≈ 121 µM); MIC (Pseudomonas aeruginosa [16]): 50 µg/mL (≈ 121 µM); MIC (Klebsiella pneumoniae [17]): 50 µg/mL (≈ 121 µM); MIC (Escherichia coli [18]): 25 µg/mL (≈ 60.3 µM); MBC (Streptococcus pyogenes [19]): 50 µg/mL (≈ 121 µM); MBC (Klebsiella pneumoniae [22]): 100 µg/mL (≈ 241 µM); diameter of the inhibition zone (DIZ) (Candida albicans [24]): 20.8 mm; diameter of the inhibition zone (DIZ) (Aspergillus fumigatus [25]): 17.4 mm; diameter of the inhibition zone (DIZ) [26]: 16.9 mm; diameter of the inhibition zone (DIZ) (Talaromyces marneffei [27]): 14.2 mm
COC1=CC(=O)C[C@@H](C)[C@]12Oc1c(Cl)c(OC)cc(OC)c1C2=O [GRISEOFULVIN] | 30 | 27 | 24 | 20 | 12.5 (≈ 35.4 µM) | 6.25 (≈ 17.7 µM) | 25 (≈ 70.9 µM) | 12.5 (≈ 35.4 µM) | 25 (≈ 70.9 µM) | 6.25 (≈ 17.7 µM) | 25 (≈ 70.9 µM) | 12.5 (≈ 35.4 µM) | – | – | – | – | – | – | – | – | –
O=C(O)c1cn(C2CC2)c2cc(N3CCNCC3)c(F)cc2c1=O [CIPROFLOXACIN] | – | – | – | – | – | – | – | – | – | – | – | – | – | – | – | – | – | 50 (≈ 151 µM) | 25 (≈ 75.4 µM) | 50 (≈ 151 µM) | zone of inhibition at 30 µg/disc (Streptococcus pyogenes [28]): 24 mm; zone of inhibition at 30 µg/disc (Staphylococcus aureus [29]): 25 mm; zone of inhibition at 30 µg/disc (Klebsiella pneumoniae [30]): 18 mm; zone of inhibition at 30 µg/disc (Pseudomonas aeruginosa [31]): 32 mm
